ChEMBL document CHEMBL1157720, “Development of carbohydrate-derived inhibitors of acid sphingomyelinase” (Bioorg Med Chem, 2010)
Calls of active or inactive are those of the source. No cut-off for these calls is given here.

Key:
Rattus norvegicus = organism: Rattus norvegicus; details: Brain, Microsomal
[1] = molecular target: T1, Sphingomyelin phosphodiesterase 2 (Rattus norvegicus, UniProt Q9ET64); experiment: Inhibition of nSMase in rat brain microsomal homogenate by micellar 14C-sphingomyelin assay
T1 sequence (Q9ET64 whole entry): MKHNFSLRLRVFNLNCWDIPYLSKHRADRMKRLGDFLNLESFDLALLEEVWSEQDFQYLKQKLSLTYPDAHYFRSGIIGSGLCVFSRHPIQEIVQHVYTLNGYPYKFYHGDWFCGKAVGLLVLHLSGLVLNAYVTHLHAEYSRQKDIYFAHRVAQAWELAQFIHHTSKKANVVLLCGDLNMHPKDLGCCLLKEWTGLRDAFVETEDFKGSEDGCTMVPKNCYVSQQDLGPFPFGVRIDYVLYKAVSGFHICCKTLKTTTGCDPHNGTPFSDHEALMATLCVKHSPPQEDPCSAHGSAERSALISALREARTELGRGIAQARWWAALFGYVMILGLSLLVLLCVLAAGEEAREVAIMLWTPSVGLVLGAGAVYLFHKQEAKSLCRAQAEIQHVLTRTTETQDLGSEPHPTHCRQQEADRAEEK

[2] = Inhibition of aSMase in rat brain microsomal homogenate by fluorescence assay
HEK293 = experiment: Inhibition of dexamethasone-induced apoptosis in HEK293 cells assessed as decrease in DNA fragmentation at 1 to 2 uM after 7 hrs by ELISA; format: functional, cell-based; details: Homo sapiens
Procedure, shortened: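 HEK-293 cells in medium with BrdU labelling solution (10 µM final) were plated at about 0.5 × 10³ cells/well. After 16 h they were washed and re-fed, then given 10^-8 M dexamethasone plus inhibitor for 7 h. Supernatant went to an anti-BrdU ELISA (secondary antibody, TMB), with absorbance at 370 nm. Quintuplicate.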

Which Km (Rattus norvegicus) does the source give for `CCCCCC/C=C\C=C/C/C=C\C/C=C\CCCC(=O)OC(COC(=O)CCCCCCCCCCCCCCCCC)COP(=O)(O)O[C@@H]1[C@H](O)[C@H](OP(=O)(O)O)[C@@H](O)[C@H](OP(=O)(O)O)[C@H]1O` (some centres not stated) here?
The Km was 0.53 µM.

What about the IC50 [1] of the same compound?
Its IC50 is greater than 100 µM.

For `CCCCCCS(=O)(=O)OC[C@H]1OC(O)[C@H](OP(=O)(O)O)[C@@H](O)[C@@H]1OP(=O)(O)O` (some centres not stated), which IC50 [1] is on record?
The IC50 was greater than 100 µM.

What does the source list for `CCCCCCCCCCCCS(=O)(=O)OC[C@H]1OC(O)[C@H](OP(=O)(O)O)[C@@H](O)[C@@H]1OP(=O)(O)O` (some centres not stated)?
IC50 [2]: 0.44 µM; Activity (HEK293): Active; IC50 [1]: > 100 µM

Which results are given for `CCCCCCCCS(=O)(=O)OC[C@H]1OC(O)[C@H](OP(=O)(O)O)[C@@H](O)[C@@H]1OP(=O)(O)O` (some centres not stated)?
IC50 [2]: 2.34 µM; IC50 [1]: > 100 µM

For `O=P(O)(O)OC[C@H]1OC[C@H](OP(=O)(O)O)C[C@@H]1OP(=O)(O)O`, which IC50 [2] is on record?
The IC50 was greater than 50 µM.

Which IC50 [2] does the source give for `O=P(O)(O)OC[C@H]1OC(O)[C@H](OP(=O)(O)O)[C@@H](O)[C@@H]1OP(=O)(O)O` (some centres not stated) here?
The IC50 was greater than 50 µM.

What does the source list for `CCS(=O)(=O)OC[C@H]1OC(O)[C@H](OP(=O)(O)O)[C@@H](O)[C@@H]1OP(=O)(O)O` (some centres not stated)?
IC50 [2]: 39.6 µM; IC50 [1]: > 100 µM
